procasp7 counter: activates human procaspase-7, counter-screen for procaspase-3 activators; recombinant procaspase-7, Ac-DEVD-pNA absorbance 405 nm; D23A/D198A/D206A triple mutant, cannot self-cleave; scale: DMSO 0, 5 µM enzyme 100; activation, % at 8.5 µM; hit rate 0.093% among 330,000; AID 463210;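 active means percent activation above the screen-wide mean plus 3 SD, cut at about 25% in these data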
Target sequence (P55210 whole entry D23A/D198A/D206A): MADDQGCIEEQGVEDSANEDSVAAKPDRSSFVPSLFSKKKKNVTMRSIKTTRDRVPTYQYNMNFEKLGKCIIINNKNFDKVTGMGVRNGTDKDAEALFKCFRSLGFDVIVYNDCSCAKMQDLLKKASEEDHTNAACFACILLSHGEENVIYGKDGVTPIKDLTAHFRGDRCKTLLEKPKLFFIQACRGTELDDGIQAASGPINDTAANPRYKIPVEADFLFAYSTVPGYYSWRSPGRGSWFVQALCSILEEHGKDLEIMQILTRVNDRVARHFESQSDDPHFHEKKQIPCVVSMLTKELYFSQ
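Detection: p-Nitroaniline absorbance at 405 nm, read at 0 and 120 min; system: Uncleavable procaspase-7 mutant enzyme; evaluation: % activation from two-timepoint absorbance difference, scaled to controls; times: 1 h enzyme–compound preincubation and 2 h substrate reaction, both 25 °C; buffer or medium: Zinc-free HEPES pH 7.4 with 300 mM NaCl, 0.01% Triton X-100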
proCasp3 act: activators of human procaspase-3; P42574; activation, % at 8.5 µM; recombinant procaspase-3 D3A, Ac-DEVD-pNA absorbance 405 nm; hit rate 0.11% among 330,000;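 active means activation above the mean of all tested compounds plus 3 SD, cut at about 21% in these data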
Target sequence (P42574 whole entry D9A/D28A/D175A): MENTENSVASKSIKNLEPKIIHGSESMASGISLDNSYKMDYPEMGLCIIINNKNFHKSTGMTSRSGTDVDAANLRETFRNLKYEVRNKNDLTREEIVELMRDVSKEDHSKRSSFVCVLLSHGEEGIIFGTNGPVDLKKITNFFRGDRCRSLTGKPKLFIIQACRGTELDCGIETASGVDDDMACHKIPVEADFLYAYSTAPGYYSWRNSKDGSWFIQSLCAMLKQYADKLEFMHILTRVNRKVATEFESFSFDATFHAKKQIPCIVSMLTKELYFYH
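assay system = Procaspase-3 D3A mutant | signal = absorbance at 405 nm, 0 and 120 min | times = 1 h preincubation plus 2 h reaction at 25 °C | repeats = single replicate | read-out = % activation between DMSO and enzyme-spiked controls | medium = Zinc-free HEPES saline buffer with Triton X-100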
bovine MsrA act: activates bovine MsrA enzyme; purified bovine MsrA, absorbance read-out; activation, % at 10.6 µM; hit rate 0.3% among 360,000; in the data active means activation above about 7.5%
Tb MetRS inh: Trypanosoma brucei MetRS inhibition; purified T. brucei MetRS, ATP depletion, Kinase-Glo luminescence; inhibition, % at 11.9 µM; hit rate 0.4% among 360,000;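 active means inhibition above a per-plate cutoff of the control wells' mean inhibition plus 3 SD, cut at about 5.5% in these data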
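Material – parasite MetRS enzyme · Medium – HEPES-MgCl2-KCl buffer plus DTT, spermine, BSA, pyrophosphatase · Reagent – ATP, methionine and E. coli bulk tRNA substrates · Times – 15 min enzyme-compound preincubation, 2 h reaction, 10 min detection, 25 °C · Measured by – luminescence of leftover ATP · Evaluation – percent inhibition relative to median high and low control wells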
MsrA inhibitor: bovine MsrA inhibition. hit rate 0.75% among 360,000. purified bovine MsrA, absorbance read-out. inhibition, % at 15.5 µM; in the data active means inhibition above about 4.5%
TbMetRS confirm: Trypanosoma brucei MetRS inhibition confirmed. shares compounds with Tb MetRS inh. T. brucei MetRS enzyme, luminescence (ATP depletion). inhibition, % at 11.9 µM. hit rate 93% among 1,400; in the data active means inhibition above about 7%
Jurkat tox: counter-screen for T. brucei MetRS inhibitors: Jurkat cell cytotoxicity | shares compounds with Tb MetRS inh | hit rate 12% among 1,400 | Jurkat cells viability, ATP luminescence | inhibition, % at 8.3 µM; in the data active means inhibition above about 15%
Tb MetRS inh FP: orthogonal test for Trypanosoma brucei MetRS inhibitors; shares compounds with Tb MetRS inh; purified T. brucei MetRS, fluorescence polarization; inhibition, % at 11.9 µM; hit rate 44% among 1,400; in the data active means inhibition above about 17%
Of the large screens only hits and unclear results are named; the others gave an inactive call (follow-up assays come after a bar, where shown). Hits are enriched below; roughly 1.5% of the tested compounds scored in any of these assays.

C[C@@H]1CN([C@@H](C)CO)C(=O)CCCn2cc(nn2)CO[C@H]1CN(C)C(=O)Nc1cccc(F)c1	none (no result: procasp7 counter, proCasp3 act, bovine MsrA act, Tb MetRS inh)
O=C(CN1CCSC1=NCc1ccccc1)c1ccc(Cl)cc1	Tb MetRS inh 19.2 | TbMetRS confirm 43.1 | Jurkat tox inactive | Tb MetRS inh FP 18.5
Nc1ncnc2nc(SCc3ccc(Cl)cc3Cl)[nH]c12	Tb MetRS inh 12 | TbMetRS confirm 32 | Jurkat tox 15 | Tb MetRS inh FP inactive
COc1ccc(OCC(O)CNC(=O)Nc2ccccc2)cc1 (centres undefined)	Tb MetRS inh 9.4 | TbMetRS confirm 21.1 | Jurkat tox inactive | Tb MetRS inh FP inactive
C[C@H](O)[C@@H]1C(=O)N2CCc3c([nH]c4c(-c5ccccc5)cccc34)[C@@H]2C[C@@H]1N(C)C(=S)Nc1ccc(C#N)cc1	none (no result: procasp7 counter, proCasp3 act, bovine MsrA act, Tb MetRS inh)
Cc1cc(C)cc(N=Cc2ccc([N+](=O)[O-])s2)c1	none
COC(=O)[C@]12C[C@H](CC(=O)N3CCSCC3)C(=O)N(Cc3ccc4c(c3)OCO4)C1=C[C@H](C(C)(C)C)O[C@@H]2C	none (no result: procasp7 counter, proCasp3 act, bovine MsrA act, Tb MetRS inh)
CCCCOCC1CN(CCCC)S(=O)(=O)c2c(Oc3ccc(SC)c(C)c3)cccc2O1 (centres undefined)	none (no result: procasp7 counter, proCasp3 act, bovine MsrA act, Tb MetRS inh)
O=C(CSc1nnc2c(n1)[nH]c1ccccc12)NCc1ccccc1F	Tb MetRS inh 6.5 | TbMetRS confirm 44 | Jurkat tox inactive | Tb MetRS inh FP 27
CCCCn1c(NCc2ccccc2O)nc2ccccc21	none
O=Nc1ccccn1	none (no result: procasp7 counter, proCasp3 act, bovine MsrA act, Tb MetRS inh)
O=C(c1ccc([N+](=O)[O-])cc1)N1CCN(C(=O)c2cccnc2)CC1	none
COc1ccc(Cc2n[nH]c(=S)n2NC(=O)Nc2ccc(Cl)c(Cl)c2)cc1	Tb MetRS inh 37 | TbMetRS confirm 50 | Jurkat tox inactive | Tb MetRS inh FP 32
CCOC(=O)CC(=O)NC(C)(C)CCCCC(C)(C)NC(=O)CC(=O)OCC	Tb MetRS inh 6.9 | TbMetRS confirm inactive | Jurkat tox inactive | Tb MetRS inh FP inactive
Cc1cc(N2CCN(C(=O)OC(C)(C)C)C[C@@H]2C)ccc1N1CCN(Cc2ccccc2)[C@@H](C)C1	none (no result: procasp7 counter, proCasp3 act, bovine MsrA act, Tb MetRS inh)
C/C(=N\NC(=O)c1ccc2c(c1)OCO2)c1cccnc1	none
C[C@@H]1CN([C@@H](C)CO)C(=O)CCCn2cc(nn2)CO[C@H]1CN(C)S(C)(=O)=O	none (no result: procasp7 counter, proCasp3 act, bovine MsrA act, Tb MetRS inh)
C=CCOc1c(Br)cc(C2C3=C(CCCC3=O)N(C)C3=C2C(=O)CCC3)cc1OCC	Tb MetRS inh 9.5 | TbMetRS confirm 15.7 | Jurkat tox inactive | Tb MetRS inh FP inactive
O=C(NCCc1nc2ccccc2[nH]1)/C(=C/c1ccc(F)cc1)NC(=O)c1ccco1	none
Clc1ccc(CNc2ncnc3[nH]ncc23)cc1Cl	Tb MetRS inh 7.1 (no result: procasp7 counter, proCasp3 act) | TbMetRS confirm 29 | Jurkat tox inactive | Tb MetRS inh FP 17
O=C(Nc1ccc(Cl)cc1)N1CCN(c2ccc3nnc(-c4ccc(F)cc4)n3n2)CC1	none
COC(=O)C1=C(C)N(Cc2ccccc2C(F)(F)F)C(=NCc2ccc(OC)cc2)NC1c1cccc(Cl)c1 (centres undefined)	none (no result: procasp7 counter, proCasp3 act, bovine MsrA act, Tb MetRS inh)
O=S1(=O)N[C@H](Cc2ccccc2)COc2cc(N3CCOCC3)ccc21	none (no result: procasp7 counter, proCasp3 act, bovine MsrA act, Tb MetRS inh)
CCn1cnc2cc(NCc3cccc(OC)c3O)ccc21	Tb MetRS inh 18 | TbMetRS confirm 36 | Jurkat tox inactive | Tb MetRS inh FP inactive
COc1ccc(NC(=O)COC(=O)CCCOc2ccc(Cl)cc2Cl)cc1Cl	none
O=C(c1cccnc1)N1CCN(c2ccc([N+](=O)[O-])cc2Cl)CC1	Tb MetRS inh 5.8 | TbMetRS confirm 17 | Jurkat tox inactive | Tb MetRS inh FP inactive
COc1cccc(C(c2c(C)[nH]n(-c3ccccc3)c2=O)c2c(C)[nH]n(-c3ccccc3)c2=O)c1OC	Tb MetRS inh 7.7 | TbMetRS confirm inactive | Jurkat tox 19.4 | Tb MetRS inh FP inactive
Cc1ccc(COc2ccsc2-c2n[nH]c(=S)n2C)cc1	none
CCOc1ccccc1NS(=O)(=O)c1c(C)[nH]c(C)c1C(=O)N1CCCCC1	Tb MetRS inh 35 | TbMetRS confirm 57 | Jurkat tox inactive | Tb MetRS inh FP 27
O=C(Nc1ccc(Nc2cccnc2)cc1)c1c[nH]c2ccccc12	none (no result: procasp7 counter, proCasp3 act, bovine MsrA act, Tb MetRS inh)
C[C@H](CO)N1C[C@H](C)[C@@H](CN(C)C(=O)Nc2ccc(N3CCN(C)CC3)cc2)OCc2cn(nn2)CCCC1=O	none (no result: procasp7 counter, proCasp3 act, bovine MsrA act, Tb MetRS inh)
Cc1cc(SCC(=O)N/N=C/c2ccc(O)cc2O)c(C)cc1Br	Tb MetRS inh 51.6 | TbMetRS confirm 92.5 | Jurkat tox 41.2 | Tb MetRS inh FP 75.3
COc1ccccc1NC(=S)Nc1ccc2cn[nH]c2c1	Tb MetRS inh 7.8 | TbMetRS confirm inactive | Jurkat tox inactive | Tb MetRS inh FP inactive
Cc1ccc2c(c1)c1nnc(SCC(=O)Nc3cccc(Cl)c3C)nc1n2CC(=O)O	Tb MetRS inh 23 | TbMetRS confirm 65 | Jurkat tox inactive | Tb MetRS inh FP 33
Cc1ccccc1C(=O)N[C@H](C(=O)N1CCC[C@H]1C(=O)NCCc1ccccc1Cl)C(C)C	none (no result: procasp7 counter, proCasp3 act, bovine MsrA act, Tb MetRS inh)
O=C(NCCc1nc2ccccc2[nH]1)/C(=C/c1ccc2c(c1)OCO2)NC(=O)c1ccc(Cl)cc1Cl	Tb MetRS inh 8.0 | TbMetRS confirm 11 | Jurkat tox inactive | Tb MetRS inh FP inactive
CC(C)(CO)NC(=O)CCCOc1ccc(Cl)cc1Cl	Tb MetRS inh 10.9 | TbMetRS confirm 13.2 | Jurkat tox inactive | Tb MetRS inh FP inactive
COc1ccc(NC(=O)COC(=O)CCCOc2ccc(Cl)cc2Cl)cc1	Tb MetRS inh 7.0 | TbMetRS confirm 17.2 | Jurkat tox inactive | Tb MetRS inh FP 23.0
CCCCCCCCN1C(=O)[C@@H](CC(=O)NCC2CCCCC2)C[C@@]2(C(=O)OC)C1=C[C@H](C1CCCC1)O[C@@H]2C	none (no result: procasp7 counter, proCasp3 act, bovine MsrA act, Tb MetRS inh)
Cc1ccccc1-n1cc(-c2ccc(Br)cc2)nc1SCC(N)=O	Tb MetRS inh 29 | TbMetRS confirm 39 | Jurkat tox inactive | Tb MetRS inh FP 23
Cc1c(NC(=S)N/N=C/c2ccc(Br)cc2)c(=O)n(-c2ccccc2)n1C	none
O=C(COC(=O)CCCSc1nc2ccccc2[nH]1)Nc1ccc(Cl)cc1	Tb MetRS inh 13 | TbMetRS confirm 21 | Jurkat tox inactive | Tb MetRS inh FP inactive
O=C(CCCSc1nc2ccccc2[nH]1)NCc1ccccc1Cl	Tb MetRS inh 10 | TbMetRS confirm 17 | Jurkat tox inactive | Tb MetRS inh FP inactive
